pIC50: −log10 of the molar value.
Legend:
[1] = target: Signal transducer and activator of transcription 3 (Homo sapiens, UniProt P40763); assay: Inhibition of IFNgamma-induced STAT3 activation in human HeLa cells expressing STAT3 (unknown origin) preincubated for 15 mins followed by IFN-gamma addition measured after 6 hrs by luciferase reporter gene assay
Outline: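 HeLa-STAT3-Luc reporter cells in DMEM with 10% heat-inactivated FBS. Compounds added 15 min before IFNγ (20 IU). Stimulated 6 h. Cells washed in PBS and lysed 15 min at room temperature in Tris-phosphate pH 7.8 lysis buffer. Luciferase read in centrifuged lysate supernatant. IC50 calculated.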

[2] = target: Transcription factor p65 (Human, UniProt Q04206); assay: Inhibition of NFkappaB p65 activation (unknown origin) expressed in human HeLa cells assessed as inhibition of TNFalpha-induced NFkappaB p65 nuclear accumulation pretreated with cells followed by TNFalpha addition by DAPI staining based microscopic analysis
Chain of Transcription factor p65 (Q04206 whole entry): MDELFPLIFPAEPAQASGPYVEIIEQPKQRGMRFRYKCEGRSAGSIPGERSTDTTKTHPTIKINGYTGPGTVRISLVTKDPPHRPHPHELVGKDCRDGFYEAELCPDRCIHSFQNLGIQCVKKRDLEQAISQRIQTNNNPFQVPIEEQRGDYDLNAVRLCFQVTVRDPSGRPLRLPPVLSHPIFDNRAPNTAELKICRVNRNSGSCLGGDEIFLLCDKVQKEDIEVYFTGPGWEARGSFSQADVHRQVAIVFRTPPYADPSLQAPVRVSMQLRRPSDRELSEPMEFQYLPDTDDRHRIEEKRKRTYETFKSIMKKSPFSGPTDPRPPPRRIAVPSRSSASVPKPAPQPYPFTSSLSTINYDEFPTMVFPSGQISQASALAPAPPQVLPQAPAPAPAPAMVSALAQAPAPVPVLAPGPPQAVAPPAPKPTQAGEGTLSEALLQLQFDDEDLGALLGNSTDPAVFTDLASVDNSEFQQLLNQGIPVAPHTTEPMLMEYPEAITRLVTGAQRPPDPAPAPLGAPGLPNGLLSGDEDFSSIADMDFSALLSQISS

Chain of Signal transducer and activator of transcription 3 (P40763 whole entry): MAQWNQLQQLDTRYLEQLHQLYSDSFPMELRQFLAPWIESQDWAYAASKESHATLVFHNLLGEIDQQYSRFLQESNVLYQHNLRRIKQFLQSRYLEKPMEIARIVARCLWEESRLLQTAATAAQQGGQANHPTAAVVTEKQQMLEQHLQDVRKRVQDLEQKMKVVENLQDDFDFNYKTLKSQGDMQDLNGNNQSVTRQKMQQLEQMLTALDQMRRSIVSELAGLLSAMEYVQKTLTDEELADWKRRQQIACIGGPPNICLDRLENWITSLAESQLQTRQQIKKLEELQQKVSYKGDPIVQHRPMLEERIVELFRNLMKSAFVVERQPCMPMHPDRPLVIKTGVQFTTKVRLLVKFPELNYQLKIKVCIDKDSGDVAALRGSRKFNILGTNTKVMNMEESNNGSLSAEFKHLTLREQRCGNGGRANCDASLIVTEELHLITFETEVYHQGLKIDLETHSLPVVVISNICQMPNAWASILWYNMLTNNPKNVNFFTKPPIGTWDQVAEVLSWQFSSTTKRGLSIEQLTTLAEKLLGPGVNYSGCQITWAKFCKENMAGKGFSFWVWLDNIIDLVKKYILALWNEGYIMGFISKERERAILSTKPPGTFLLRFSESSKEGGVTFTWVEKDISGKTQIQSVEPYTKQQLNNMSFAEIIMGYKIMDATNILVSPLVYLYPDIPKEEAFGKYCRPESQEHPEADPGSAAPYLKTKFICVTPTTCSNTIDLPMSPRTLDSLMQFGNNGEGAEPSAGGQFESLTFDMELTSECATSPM

SMILES | pIC50 [1] | pIC50 [2]
CC(=O)O[C@H]1CC[C@@]2(C)O[C@H]2CC/C(C)=C/C[C@]2(C(C)C)CC[C@@]1(C)O2 | < 4.30 | –
C/C1=C\CC/C(C)=C/C[C@](O)(C(C)C)CC/C(C)=C/CC1 | < 4.30 | –
C/C1=C\C[C@]2(C(C)C)CC[C@@](C)(O2)[C@@H](OC(=O)Cc2ccccc2)CC/C(C)=C/CC1 | < 4.30 | –
CC(=O)O[C@H]1CC/C(C)=C/CC/C(C)=C/C[C@]2(C(C)C)CC[C@@]1(C)O2 | < 4.30 | < 4.00
C/C1=C\CC[C@]2(C)O[C@@H]2C[C@]2(C(C)C)CC[C@@](C)(O2)[C@@H](O)CC1 | < 4.30 | –
CC1=C2CC/C(C)=C/CC[C@]3(C)O[C@@H]3CC/C(C)=C/[C@@H]2OC1=O | < 4.30 | –
C/C1=C\C[C@]2(C(C)C)CC[C@@](C)(O2)[C@@H](O)CC/C(C)=C/CC1 [Incensole] | 4.80 | –
CC(=O)O[C@H]1CC/C(C)=C/CC[C@]2(C)O[C@@H]2C[C@]2(C(C)C)CC[C@@]1(C)O2 | < 4.30 | –
C/C1=C\C[C@]2(C(C)C)CC[C@@](C)(O2)[C@H](O)CC/C(C)=C/CC1 | < 4.30 | –
